High-throughput results (PubChem BioAssay)
AHR activator – human AHR activation; actives 2.5% (n = 320,000); P35869; AHR-responsive luciferase reporter cells, luminescence; activation, % at 5 µM; AID 2796; in the data active = activation above about 47%;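 also: 0% = vehicle wells and 100% = reference agonist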
Target sequence (P35869 whole entry, looked up): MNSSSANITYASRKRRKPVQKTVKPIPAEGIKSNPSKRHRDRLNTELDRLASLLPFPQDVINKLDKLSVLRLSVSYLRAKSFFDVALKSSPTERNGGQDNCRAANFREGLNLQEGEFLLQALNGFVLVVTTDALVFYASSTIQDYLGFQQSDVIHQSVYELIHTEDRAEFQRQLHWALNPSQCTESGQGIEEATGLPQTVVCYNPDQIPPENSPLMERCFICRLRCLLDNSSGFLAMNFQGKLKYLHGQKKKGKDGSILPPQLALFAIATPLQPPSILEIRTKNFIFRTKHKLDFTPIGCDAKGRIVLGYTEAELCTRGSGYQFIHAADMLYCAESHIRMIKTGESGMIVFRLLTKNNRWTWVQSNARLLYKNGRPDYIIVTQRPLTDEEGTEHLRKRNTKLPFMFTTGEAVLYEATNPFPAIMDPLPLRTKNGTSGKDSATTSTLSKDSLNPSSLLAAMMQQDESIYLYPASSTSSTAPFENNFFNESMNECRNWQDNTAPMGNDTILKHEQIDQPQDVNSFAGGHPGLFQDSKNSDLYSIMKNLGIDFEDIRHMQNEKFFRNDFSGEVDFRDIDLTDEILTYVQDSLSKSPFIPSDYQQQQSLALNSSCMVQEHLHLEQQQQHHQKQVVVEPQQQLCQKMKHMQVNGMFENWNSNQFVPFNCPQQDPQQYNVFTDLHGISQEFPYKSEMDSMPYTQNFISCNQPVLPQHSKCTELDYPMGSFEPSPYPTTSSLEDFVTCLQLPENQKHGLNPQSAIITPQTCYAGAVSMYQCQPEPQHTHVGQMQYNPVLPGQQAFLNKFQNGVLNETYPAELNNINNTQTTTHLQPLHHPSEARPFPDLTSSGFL
Efflux pump inh – antifungal efflux pump inhibition, Nile Red retention; S. cerevisiae Candida pump triplex; inhibition, % at 10 µM; actives 0.44% (n = 330,000);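 active = plate passing quality check with inhibition over a set limit, or well fluorescence over plate mean plus 4 SD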;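 also: Nile Red retained in pooled yeast measured as flow cytometry median fluorescence; 0% = buffer negative control and 100% = Enniatin B positive control; higher means more Nile Red kept so more efflux inhibition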
Tb MetRS inh – Trypanosoma brucei MetRS inhibition; purified T. brucei MetRS, ATP depletion, Kinase-Glo luminescence; actives 0.4% (n = 360,000); AID 624268; inhibition, % at 11.9 µM;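 active = inhibition above a per-plate cutoff of the control wells' mean inhibition plus 3 SD, cut at about 5.5% in these data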;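 also: 0% = DMSO wells median and 100% = median of wells with control inhibitor compound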
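Material: parasite MetRS enzyme / Replication: singlicate, one well per compound / Signal: luminescence of leftover ATP / Schedule: 2 h aminoacylation at 25 °C after 15 min preincubation / Medium: HEPES-MgCl2-KCl buffer plus DTT, spermine, BSA, pyrophosphatase / Doses: 11.9 µM single point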
TAG inh – inhibitors of triacylglycerol accumulation; H9c2 cells, Nile Red lipid (TAG) fluorescence; cells loaded with 200 µM oleic acid; inhibition, % at 12.5 µM; actives 0.66% (n = 230,000); AID 651582;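 active = pattern-corrected inhibition of lipid staining of at least 50% with the nuclear-stain viability signal not falling by more than 50%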;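 also: 0% = DMSO wells and 100% = triacsin C control wells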
SMARCA2 act – SMARCA2 function activation, primary screen; MG213 cells, MMTV-luciferase reporter, dexamethasone, overnight; activation, % at 9.1 µM; actives 1% (n = 370,000); in the data active = activation above about 7.8%;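 also: 0% = vehicle wells and 100% = reference activator wells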
H9c2 TAG conf – confirmation of triacylglycerol accumulation inhibitors. shares compounds with TAG inh. actives 71% (n = 990). inhibition, % at 12.5 µM. H9c2 lipid accumulation, Nile Red fluorescence; cells loaded with 200 µM oleic acid;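 active = mean inhibition across replicates of 40% or more; inactive = mean inhibition below 40%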;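 also: plate controls were DMSO only wells for no effect and Triacsin C treated wells for full effect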
An asterisk follows results filed as active; . = no result shown. Sampled rows, rich in hits. Any-hit rate of the full collection: about 4.1%.

SMILES | AHR activator | Efflux pump inh | Tb MetRS inh | TAG inh | SMARCA2 act | H9c2 TAG conf
Cc1cc(NC(=O)Nc2cccc(F)c2)n(-c2ccccc2)n1 | . | . | . | . | -0.7 | .
S=C(N/N=C/c1cccs1)NC1CC2CCC1C2 (stereo not drawn) | 7.1 | -0.1 | -0.8 | 54.0* | -1.5 | 56.2*
COc1cccc(/C=C2\CC3(OC(=O)C4CCCCC4)CCCN2C3)c1 (stereo not drawn) | . | . | . | . | -2.4 | .
CC(C)[C@H](N)C(=O)N[C@H](C(=O)N1CCC2CCN(Cc3ccccc3)CC21)C(C)C (stereo partly drawn) | . | . | . | . | 2.7 | .
CCOC(=O)C1=NN(c2ccccc2)C2=NC(C)=C(C(=O)OC)C(c3cccs3)N12 (stereo not drawn) | -5.7 | -0.1 | -0.7 | . | 2.9 | .
CC(C)N1CSC(=S)N(Cc2ccccc2)C1 | -0.6 | -0.1 | -0.3 | 68.9* | -0.1 | 48.5*
COc1ccc(S[C@]2(C(=O)N3CCCC3)CC(=O)N(C(=O)CCc3ccccc3)[C@@H]2c2ccc(OC)cc2)cc1 | . | . | . | . | -3.2 | .
O=C(NC1CCCCCCC1)c1ccccc1O | 8.3 | 0.1 | 1.2 | 7.3 | 4.5 | .
c1ccc(N=NC2=NN(c3ccccc3)CS2)cc1 | . | . | -0.3 | 95.6* | 0.8 | 112.8*
COC(=O)[C@]1(C)N[C@H](c2ccc(-c3ccc(Cl)c(Cl)c3)c(OC)c2)[C@@H]2C(=O)N(C)C(=O)[C@@H]21 | -0.3 | 0.0 | -0.1 | 51.2* | -1.5 | 35.5
C=CC[C@@H](CC(=O)N(CCO)Cc1ccccc1)C(=O)N[C@H](COC(=O)[C@@H](CC=C)CC(=O)OC(C)(C)C)C(C)(C)C | -0.3 | 0.3 | -0.2 | 72.6* | 0.1 | 80.8*
CC(C)C(C)(C#N)NC(=O)CSc1nc2scc(-c3ccco3)c2c(=O)n1-c1ccccc1 (stereo not drawn) | -2.4 | 0.2 | 1.4 | 70.4* | 7.0 | 44.4*
Cc1cccc(C)c1-n1nnnc1C1(C)Cn2nccc2C(=O)N1Cc1ccc(F)cc1 (stereo not drawn) | . | . | . | . | -0.4 | .
COc1ccc(-c2csc(NC(=O)CC(C)C)n2)cc1 | 1.0 | -0.1 | -1.0 | 65.5* | 3.0 | 31.7
O=C(N/N=C/c1cn(-c2ccccc2)nc1-c1cc2ccccc2o1)c1c[nH]c2ccccc12 | 109.1* | 0.4 | -1.7 | 58.8* | 3.5 | 59.9*
CCOC(=O)N1CCN(C(=O)C[C@H]2C(=O)N(CCCOC)C3=CCCCC[C@]32C(=O)OC)CC1 | . | . | . | . | -4.0 | .
COc1cc(NC(=O)C2CCCN(S(=O)(=O)c3ccc(Br)s3)C2)cc(OC)c1 (stereo not drawn) | . | . | . | . | -4.2 | .
CN(C)S(=O)(=O)c1ccc(Nc2ccc(-c3ccc4c(c3)OCCO4)nn2)cc1 | 7.0 | -0.2 | -0.6 | . | -0.7 | .
CC(C)NC(=O)[C@]1(C#N)CC(=O)N(C)[C@@H]1c1ccccc1 | . | . | . | . | 2.0 | .
C/C(=N\Nc1nc(-c2ccccc2)cs1)c1cccs1 | 25.8 | -0.2 | -0.9 | . | -0.6 | .
Cc1nc2ccccn2c1C(=O)/C=C/c1ccc(F)cc1 | -7.3 | 0.0 | -1.5 | -0.6 | 2.7 | .
Cc1cccc(Oc2nc(-c3ccccn3)nc3ccccc23)c1 | 6.8 | 0.1 | -0.6 | 65.7* | 3.8 | 45.7*
N#Cc1ccccc1N1CCN(C(=O)C2CCN(c3ncnc4c3sc3cccc(F)c34)CC2)CC1 | . | . | . | . | -7.5 | .
COc1cccc(-c2nnc(SCC(=O)OC(C)C)n2-c2ccc(Cl)cc2)c1 | . | . | . | . | -0.7 | .
CCOC(=O)[C@]12CCCC=C1N(CCCOC)C(=O)[C@@H]2CC(=O)NCCCN1CCCC1=O | . | . | . | . | 0.2 | .
SMILES | AHR activator | Efflux pump inh | Tb MetRS inh | TAG inh | SMARCA2 act | H9c2 TAG conf
O=C1NC(Cc2ccc(O)cc2)c2nc3ccc(F)cc3c(=O)n2-c2cc3ccccc3cc21 (stereo not drawn) | . | . | 0.2 | 77.9* | -4.2 | 67.2*
Nc1ncnc2c1ncn2[C@@H]1O[C@H](CNCc2cn(CC(=O)NC3CC3)c3ccccc23)[C@@H](O)[C@H]1O | -1.1 | -0.2 | -2.2 | 76.1* | -2.2 | 4.6
Cc1ccc2nc3n(c(=O)c2c1)-c1cc2ccccc2cc1C(=O)NC3Cc1ccc(O)cc1 (stereo not drawn) | . | . | -0.5 | 63.9* | -3.3 | 57.2*
Cc1cc2nc(/C=C/c3nc4cc(C)c(C)cc4[nH]3)[nH]c2cc1C | 17.3 | 0.2 | -0.2 | . | 4.9 | .
O=[N+]([O-])c1ccc(-c2cn3nc(-c4ccccc4)c(-c4ccccc4)nc3n2)cc1 | -1.9 | -0.1 | -1.3 | 86.6* | 1.7 | 9.1
O=C(O)COc1ccc(C(=O)Cc2ccc3c(c2)OCCCO3)c(O)c1 | -1.1 | -0.1 | 0.0 | . | -2.9 | .
CCCCNC(=O)C(=O)Nc1ccc2c(c1)N(S(=O)(=O)c1cccs1)CCC2 | . | . | -0.2 | 60.3* | -5.7 | 54.0*
COc1ccc(CCn2c(-n3nc(C)cc3C)nc3c2c(=O)[nH]c(=O)n3C)cc1 | 10.8 | -0.1 | -0.3 | 54.1* | 0.7 | 62.2*
Cc1ccc(-c2nn3c(C)nnc3c3ccccc23)cc1S(=O)(=O)NC(C)c1ccccc1 (stereo not drawn) | -0.7 | -0.2 | 0.1 | 50.3* | -0.8 | 53.1*
C=CCC[C@H](Cc1ccc(F)cc1)C(=O)OC[C@@H](NC(=O)[C@@H](CC=C)CC(=O)N(CCO)Cc1ccccc1)C(C)(C)C | -0.4 | 0.1 | -0.4 | 87.3* | -1.0 | 92.6*
COc1cccc(NC(=O)Nc2nc3ncccn3c2-c2ccc(C(F)(F)F)cc2)c1 | . | . | . | . | -0.7 | .
CC(C)C(C)NC(=O)CSc1nc2scc(-c3ccco3)c2c(=O)n1-c1ccccc1 (stereo not drawn) | 1.4 | 0.2 | -1.2 | 41.9 | 0.0 | .
Cc1cccc2cc(C#N)c(SCC(=O)NNC(=O)Cc3ccccc3)nc12 | 16.8 | 0.1 | -1.4 | 70.7* | -0.3 | 97.8*
COCCS(=O)(=O)N(Cc1ccc(Br)cc1)[C@@H](C)C(=O)OC | . | -0.2 | 0.9 | 52.5* | 0.2 | -2.8
COC(=O)[C@]1(CC(C)C)N[C@H](c2ccc(-c3ccc(F)cc3)cc2)[C@@H]2C(=O)N(C)C(=O)[C@@H]21 | 2.2 | 0.0 | -0.1 | 55.6* | -1.4 | 43.3*
O=C(O)Cn1cc(/C=C/[N+](=O)[O-])c2ccccc21 | 10.1 | -0.2 | 0.2 | 4.5 | 3.0 | .
